Compound activity as filed in PubChem BioAssay.
An excerpt weighted towards active compounds, which were near 4.9% of everything screened.
STAT1 inh – reduces IFN-gamma driven STAT1 reporter signal | 0.35% of 200,000 active | inhibition, % at 5.5 µM | NIH 3T3 STAT1-luciferase reporter, luminescence;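 active means inhibition above a set limit, the mean inhibition across all tested compounds plus 3 SD, cut at about 34% in these data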;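 further: 0% = IFN-gamma with DMSO and 100% = IFN-gamma with 300 µM nifuroxazide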
STAT3 act – activators of IL-6 induced STAT3 signaling | U3A cells, IL-6 STAT3-luciferase reporter, luminescence; 100% = signal with IL-6 EC80 alone | activation (% of control), % at 5.6 µM | 0.91% of 190,000 active;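 active means activation above the screen-wide mean of compound activation plus 3 SD, cut at about 130% in these data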;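 further: 0% = background luminescence of wells with medium and substrate only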
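Material: human U3A cells carrying STAT3-luciferase construct. Measured by: reporter luminescence signal. Timing: compound 1 h, then IL-6 6 h at 37 °C.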
NF-kB expr up – raises NF-kB expression in human neuronal cells; NF-kB reporter expression; hits give high values; fold change at 12.5 µM; 1.6% of 190,000 active; AID 1239; in the data active means fold change above about 3.3
STAT3 blocker – reduces IL-6 driven STAT3 reporter signal. U3A cells, IL-6 STAT3-luciferase reporter, luminescence; host cell line lacks STAT1. AID 862. 0.89% of 190,000 active. inhibition, % at 5.5 µM;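 active means inhibition above the mean inhibition across all screened compounds plus 3 SD, cut at about 44% in these data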;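 further: 0% = DMSO only wells and 100% = 100 µM nifuroxazide control wells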
APP 5'UTR act – APP 5'UTR luciferase reporter activation; 1% of 190,000 active; SH-SY5Y APP 5'UTR luciferase reporter, luminescence; zero percent = DMSO vehicle wells; activation, % at 2 µM;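 active means activation above a set limit, based on mean plus 3 SD of controls, cut at about 140% in these data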
STAT1 act – STAT1 signaling activation; NIH 3T3 STAT1-luciferase reporter, IFN-gamma, luminescence; 100% = IFN-gamma alone, no compound; 2.6% of 200,000 active; AID 932; activation (% of control), % at 5.5 µM;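 active means activation above the screen-wide mean activation plus 3 SD, cut at about 130% in these data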;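 further: raw ratio to IFN-gamma control signal so 100% means no change and 0% no light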
STAT1 activ conf – confirmation of STAT1 signaling activators; shares compounds with STAT1 act; NIH 3T3 STAT1-luciferase reporter, IFN-gamma potentiation, luminescence; 100% = IFN-gamma EC80 alone, no compound; activation (% of control), % at 5.7 µM; 97% of 1,200 active; AID 1262;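 active means activation above a set limit carried over from the earlier primary STAT1 screen, cut at about 140% in these data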;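 further: simple ratio to median IFN-gamma plus DMSO wells so 0% means no light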
NFkB act STAT1ct – counter-screen for STAT1 activators: NF-kappaB activation; shares compounds with STAT1 act; HEK293T NF-kB luciferase reporter, TNF-alpha stimulated, luminescence; 100% = TNF-alpha with vehicle only; activation (% of control), % at 5.7 µM; 43% of 1,200 active; AID 1306;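 active means activation above the mean of solvent-only control wells plus 3 SD, set per campaign, cut at about 130% in these data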;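 further: TNF-alpha given at a submaximal dose yielding about 80% of full reporter signal; values are well signal over median control so 100% means no change and 0% no light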
STAT3 act STAT1c – human STAT3 activation in STAT1 activator counter-screen. shares compounds with STAT1 act. U3A cells STAT3-luciferase reporter, IL-6, luminescence; cells lack STAT1; 100 = IL-6 alone, no compound effect. activation (% of control), % at 5.7 µM. 46% of 1,200 active. AID 1316;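 active means activation above the solvent-only control well mean plus 3 SD, set per plate batch, cut at about 110% in these data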;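 further: 0% = no luminescence and 100% = median IL-6 plus DMSO wells; higher means more STAT3 reporter activation so hits are non-selective activators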
An asterisk follows results filed as active; nt = no result given.

SMILES	STAT1 inh	STAT3 act	NF-kB expr up	STAT3 blocker	APP 5'UTR act	STAT1 act	STAT1 activ conf	NFkB act STAT1ct	STAT3 act STAT1c
Cc1[nH]n(C(N)=S)c(=O)c1N=Nc1ccc2ccccc2c1	-78.2	128.3	5.86*	-29.9	134.0	172.3*	208.3*	123.1	146.3*
COc1ccc(/C=C(/NC(=O)c2ccc([N+](=O)[O-])cc2)C(=O)NCCCN(C)C)cc1	-4.5	101.7	0.92	-1.4	2.6	104.9	nt	nt	nt
Cc1cccnc1Nc1nc(-c2ccccn2)cs1	-155.8	102.0	7.53*	-2.4	-92.6	256.5*	260.6*	168.5*	108.8
CC(C)(C)OC(=O)N/N=C\C=C\c1ccc2c(c1)OCO2	-65.7	102.9	1.12	-3.1	nt	158.4*	184.5*	130.4	111.1*
Cc1ccc(C(=O)NCC(=O)OCc2csc(-c3ccccc3)n2)cc1	-3.5	92.8	1.2	4.6	4.1	103.2	nt	nt	nt
CC(=O)c1c(C)nc(-c2ccc(Cl)cc2)nc1N	-62.0	130.4	1.05	-31.1	116.1	152.5*	175.4*	139.6*	145.8*
COCCCNC(=O)COc1ccc(S(=O)(=O)NCc2ccccc2)cc1Cl	-1.0	100.3	1.23	1.0	7.4	100.4	nt	nt	nt
Cn1cccc1/C=C1\CCC/C(=C\c2cccn2C)C1=O	-56.1	92.8	5.99*	12.9	143.2*	151.9*	228.5*	155.2*	107.7
CC1CN(S(=O)(=O)c2cccc(C(=O)OC/C(O)=C(\C#N)c3nc4ccccc4[nH]3)c2)CC(C)O1 (stereo not drawn)	7.0	98.8	0.98	-1.0	-9.1	95.5	nt	nt	nt
Cc1nn(Cc2ccccc2Cl)c(Cl)c1C(=O)NCCc1ccccc1	-81.9	104.8	3.49*	-5.3	nt	172.8*	193.3*	119.9	140.9*
Cc1ccc(OCc2nc(-c3ccccc3)no2)c(C)c1	-69.8	92.2	5.15*	9.9	120.2	163.2*	185.1*	129.2	110.5
c1ccc(-c2nc3ccccc3s2)nc1	-63.6	82.9	4.66*	24.4	123.3	158.3*	200.4*	120.9	101.9
CCCn1nnnc1NC(=O)COc1ccc(Br)cc1	-6.2	99.2	1.12	4.6	1.5	103.9	nt	nt	nt
COc1cc(/C=N/Nc2ccccc2[N+](=O)[O-])cc(OC)c1O	9.6	94.6	1.34	8.7	3.1	90.6	nt	nt	nt
O=S(=O)(Nc1ccc(-c2nc3cccnc3s2)cc1)c1cccs1	-13.7	108.3	1.73	-5.3	19.3	112.4	nt	nt	nt
CC(/C=C/c1ccc(OCc2ccccc2)cc1)=N\O	-64.9	111.6	3.1	-9.3	94.1	157.4*	176.9*	134.2*	112.3*
COc1ccc(/C(=C/c2ccc(OC(F)F)c(OC)c2)C(=O)O)cc1OC	3.5	102.7	0.97	0.0	16.5	96.9	nt	nt	nt
O=[N+]([O-])c1ccc2nc(-c3ccc(Cl)cc3)[nH]c2c1	-55.4	108.8	1.15	-13.7	156.3*	155.3*	205.9*	132.9	102.2
Cc1cccc(N(C(=O)CNC(=O)c2ccco2)C(C(=O)NCC2CCCO2)c2ccccc2)c1 (stereo not drawn)	-4.8	96.7	0.55	6.1	17.4	102.7	nt	nt	nt
CC(C)(C)C(=O)c1cnc(Nc2ccccc2Cl)s1	-63.9	97.3	5.1*	3.2	114.3	158.1*	204.3*	132.6	111.0*
CCCCN1C=CC(=C2N=c3cccc([N+](=O)[O-])c3=N2)C=C1	-12.6	104.1	1.01	-4.7	28.1	111.1	nt	nt	nt
COc1ccc(C(O)c2nc3ccccc3s2)cc1 (stereo not drawn)	-6.8	78.2	1.19	26.2	-1.0	106.1	nt	nt	nt
O=C(NC(=S)Nc1ccc(F)cc1)c1ccc2c(c1)OCCO2	-58.9	84.1	2.06	24.0	212.6*	152.5*	210.7*	130.0	100.7
c1cncc(-c2nc3cc4ccccc4cc3[nH]2)c1	-62.2	93.8	2.91	13.3	154.3*	155.9*	226.0*	125.7	103.2
COCCCNC(=O)c1cccn2c(=O)c3cc4ccccc4cc3nc12	-19.3	89.8	0.14	15.4	110.1	117.7	nt	nt	nt
SMILES	STAT1 inh	STAT3 act	NF-kB expr up	STAT3 blocker	APP 5'UTR act	STAT1 act	STAT1 activ conf	NFkB act STAT1ct	STAT3 act STAT1c
Cc1oc(C(C)(C)C)cc1C(=O)Nc1cccc(C(=O)O)c1	-22.1	110.5	1.99	-5.8	53.4	120.4	nt	nt	nt
Cc1ccc(NC(=O)c2noc3c2CCCCC3)cc1	-60.6	92.2	8.1*	12.9	140.0*	155.6*	243.0*	135.8*	104.8
O=C(O)CCC(=O)Nc1nc2ccccc2s1	1.8	102.6	1.04	-6.3	10.8	98.3	nt	nt	nt
O=P(O)(CN1CCCCCC1)CN1CCCCCC1	-57.9	99.4	0.98	6.6	-3.3	153.0*	113.5	119.4	109.3
CC(=O)Nc1sc2c(c1-c1nc3ccccc3s1)CCN(C(C)C)C2	-206.1	nt	2.7	nt	-69.8	285.1*	202.5*	190.9*	201.7*
COC(=O)C(O)(NC(=O)OCc1ccccc1)C(F)(F)F (stereo not drawn)	12.0	96.4	1.19	10.6	-13.3	89.8	nt	nt	nt
CC1=NN(c2ccccc2)C(=O)/C1=C/c1c(O)n(-c2ccc(F)cc2)[nH]c1=O	-57.7	119.0	1.48	-28.6	39.0	152.6*	176.6*	122.4	132.3*
COc1ccc(-c2noc(-c3ccco3)n2)cc1OC	-56.5	107.6	5.74*	-4.1	123.6	152.1*	201.7*	137.4*	119.2*
CC(=O)c1sc(NC(=O)c2ccco2)nc1-c1ccccc1	-5.3	102.4	1.68	6.2	28.4	104.8	nt	nt	nt
Cn1c(/C=C/c2ccc([N+](=O)[O-])o2)nc2ccccc2c1=O	-122.5	93.0	1.41	11.8	-36.7	212.1*	121.3	134.1*	103.2
COc1ccc(-c2cc(C(=O)Nc3ccccc3)on2)cc1	-88.8	112.5	1.78	-9.5	-5.8	178.9*	156.5*	128.0	110.2
Cc1cccc(Nc2nc(-c3cccs3)cs2)n1	-76.0	121.4	11.3*	-21.5	208.2*	178.9*	260.9*	147.4*	143.6*
CCOC(=O)c1sc(-c2ccc(OC)cc2)cc1N	-62.1	104.9	7.1*	-1.6	158.7*	156.7*	205.5*	136.8*	108.6
Cc1ccc2nc(NC(=O)c3ccc(Cl)s3)sc2c1	-58.1	90.0	5.29*	20.3	63.6	152.5*	248.8*	137.8*	110.2
CC(=O)Nc1ccc(NC(=O)CSc2nc3ccccc3o2)cc1	-7.0	100.3	1.47	2.3	8.8	106.3	nt	nt	nt
